Where “and” joins values, the source holds several entries; their conditions need not be identical. Identical values can stand only once.
Test system: HEK-293T
Assay: Multiplex assay against HEK293T
Assay type: toxicity, cell-based
Settings: human, number of replicates 2
Outline: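 Cells were classed with CellPathfinder machine-learning gating, first as Hoechst high-intensity objects or normal cells, then (normal cells) as healthy, pyknosed or fragmented nuclei, and finally (pyknosed cells) as mitotic or apoptotic. Staining of live cells at seeding used Hoechst33342, BioTracker Green Microtubule Cytoskeleton Dye, MitoTracker Red and Annexin V Alexa Fluor 680, with imaging on a CQ1 microscope at 37°C and 5% CO2 after compound addition. Tubulin, mitochondrial-mass and membrane-permeability phenotypes are per cents of healthy-nucleus cells.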

[1] = 12 h, 1 µM, compound concentration 1 uM
[2] = 12 h, 10 µM, compound concentration 10 uM
[3] = 24 h, 1 µM, compound concentration 1 uM
[4] = 24 h, 10 µM, compound concentration 10 uM
[5] = 48 h, 1 µM, compound concentration 1 uM
[6] = 48 h, 10 µM, compound concentration 10 uM

## CCn1ccc(Nc2ncc3c(n2)-c2c(nn(C)c2-c2ccc(-c4cnn(C)c4)cc2Cl)CC3)n1
[1]
  Population Apoptotic (%): 31% and 47%
  Population Fragmented Nuclei (%): 3%
  Population Healthy Nuclei (%): 87% and 84%
  Population Hoechst High Intensity Objects (%): 14% and 10%
  Population Membrane Permeable-Phenotype (%): 1% and 0%
  Population Mitochondria Different-Phenotype (%): 44% and 42%
  Population Mitotic Cells (%): 68% and 52%
  Population Normal (%): 85% and 89%
  Population Pyknosed Nuclei (%): 8% and 12%
  Population Tubulin-Different-Phenotype (%): 84% and 81%
  Total Cell Count: 429 and 424
[2]
  Population Apoptotic (%): 76% and 63%
  Population Fragmented Nuclei (%): 4% and 9%
  Population Healthy Nuclei (%): 86% and 80%
  Population Hoechst High Intensity Objects (%): 11%
  Population Membrane Permeable-Phenotype (%): 3% and 0%
  Population Mitochondria Different-Phenotype (%): 58% and 68%
  Population Mitotic Cells (%): 24% and 36%
  Population Normal (%): 88%
  Population Pyknosed Nuclei (%): 8% and 10%
  Population Tubulin-Different-Phenotype (%): 92% and 94%
  Total Cell Count: 332 and 321
[3]
  Population Apoptotic (%): 26% and 62%
  Population Fragmented Nuclei (%): 5%
  Population Healthy Nuclei (%): 87% and 85%
  Population Hoechst High Intensity Objects (%): 13% and 15%
  Population Membrane Permeable-Phenotype (%): 1%
  Population Mitochondria Different-Phenotype (%): 40% and 28%
  Population Mitotic Cells (%): 73% and 37%
  Population Normal (%): 86% and 84%
  Population Pyknosed Nuclei (%): 7% and 9%
  Population Tubulin-Different-Phenotype (%): 80% and 69%
  Total Cell Count: 473 and 512
[4]
  Population Apoptotic (%): 72% and 81%
  Population Fragmented Nuclei (%): 4% and 11%
  Population Healthy Nuclei (%): 89% and 80%
  Population Hoechst High Intensity Objects (%): 15% and 18%
  Population Membrane Permeable-Phenotype (%): 0% and 1%
  Population Mitochondria Different-Phenotype (%): 34% and 45%
  Population Mitotic Cells (%): 27% and 18%
  Population Normal (%): 84% and 81%
  Population Pyknosed Nuclei (%): 5% and 8%
  Population Tubulin-Different-Phenotype (%): 80%
  Total Cell Count: 438 and 393
[5]
  Population Apoptotic (%): 52% and 61%
  Population Fragmented Nuclei (%): 13% and 10%
  Population Healthy Nuclei (%): 83% and 85%
  Population Hoechst High Intensity Objects (%): 20%
  Population Membrane Permeable-Phenotype (%): 4% and 2%
  Population Mitochondria Different-Phenotype (%): 7% and 12%
  Population Mitotic Cells (%): 47% and 38%
  Population Normal (%): 79%
  Population Pyknosed Nuclei (%): 2% and 3%
  Population Tubulin-Different-Phenotype (%): 60% and 59%
  Total Cell Count: 930 and 827
[6]
  Population Apoptotic (%): 41% and 52%
  Population Fragmented Nuclei (%): 11% and 14%
  Population Healthy Nuclei (%): 85% and 82%
  Population Hoechst High Intensity Objects (%): 14% and 18%
  Population Membrane Permeable-Phenotype (%): 2% and 0%
  Population Mitochondria Different-Phenotype (%): 11% and 15%
  Population Mitotic Cells (%): 58% and 47%
  Population Normal (%): 85% and 81%
  Population Pyknosed Nuclei (%): 2% and 3%
  Population Tubulin-Different-Phenotype (%): 65% and 63%
  Total Cell Count: 674 and 549

## Cc1ccc2c(c1CCC(=O)O)CC[C@@H](NS(=O)(=O)c1ccc(Cl)cc1)C2 [TERUTROBAN]
[1]
  Population Apoptotic (%): 59% and 56%
  Population Fragmented Nuclei (%): 2% and 4%
  Population Healthy Nuclei (%): 81%
  Population Hoechst High Intensity Objects (%): 7%
  Population Membrane Permeable-Phenotype (%): 3% and 2%
  Population Mitochondria Different-Phenotype (%): 20% and 14%
  Population Mitotic Cells (%): 40% and 43%
  Population Normal (%): 92%
  Population Pyknosed Nuclei (%): 15% and 14%
  Population Tubulin-Different-Phenotype (%): 47%
  Total Cell Count: 534 and 671
[2]
  Population Apoptotic (%): 55% and 71%
  Population Fragmented Nuclei (%): 5% and 3%
  Population Healthy Nuclei (%): 77% and 81%
  Population Hoechst High Intensity Objects (%): 8%
  Population Membrane Permeable-Phenotype (%): 4% and 1%
  Population Mitochondria Different-Phenotype (%): 24% and 20%
  Population Mitotic Cells (%): 44% and 28%
  Population Normal (%): 91%
  Population Pyknosed Nuclei (%): 17% and 15%
  Population Tubulin-Different-Phenotype (%): 70% and 50%
  Total Cell Count: 599 and 487
[3]
  Population Apoptotic (%): 65% and 40%
  Population Fragmented Nuclei (%): 7% and 6%
  Population Healthy Nuclei (%): 81% and 86%
  Population Hoechst High Intensity Objects (%): 6% and 9%
  Population Membrane Permeable-Phenotype (%): 3%
  Population Mitochondria Different-Phenotype (%): 6% and 5%
  Population Mitotic Cells (%): 35% and 59%
  Population Normal (%): 93% and 90%
  Population Pyknosed Nuclei (%): 10% and 6%
  Population Tubulin-Different-Phenotype (%): 30% and 25%
  Total Cell Count: 837 and 1016
[4]
  Population Apoptotic (%): 58% and 52%
  Population Fragmented Nuclei (%): 9% and 6%
  Population Healthy Nuclei (%): 79% and 84%
  Population Hoechst High Intensity Objects (%): 8% and 9%
  Population Membrane Permeable-Phenotype (%): 2% and 3%
  Population Mitochondria Different-Phenotype (%): 9% and 7%
  Population Mitotic Cells (%): 41% and 47%
  Population Normal (%): 91% and 90%
  Population Pyknosed Nuclei (%): 11% and 9%
  Population Tubulin-Different-Phenotype (%): 44% and 35%
  Total Cell Count: 911 and 714
[5]
  Population Apoptotic (%): 11%
  Population Fragmented Nuclei (%): 12% and 9%
  Population Healthy Nuclei (%): 82% and 86%
  Population Hoechst High Intensity Objects (%): 7% and 9%
  Population Membrane Permeable-Phenotype (%): 4% and 7%
  Population Mitochondria Different-Phenotype (%): 0% and 1%
  Population Mitotic Cells (%): 88%
  Population Normal (%): 92% and 90%
  Population Pyknosed Nuclei (%): 4% and 3%
  Population Tubulin-Different-Phenotype (%): 12% and 11%
  Total Cell Count: 2114 and 2407
[6]
  Population Apoptotic (%): 26% and 21%
  Population Fragmented Nuclei (%): 14% and 10%
  Population Healthy Nuclei (%): 80% and 86%
  Population Hoechst High Intensity Objects (%): 9% and 8%
  Population Membrane Permeable-Phenotype (%): 6% and 5%
  Population Mitochondria Different-Phenotype (%): 1%
  Population Mitotic Cells (%): 73% and 78%
  Population Normal (%): 90% and 91%
  Population Pyknosed Nuclei (%): 5% and 3%
  Population Tubulin-Different-Phenotype (%): 20% and 15%
  Total Cell Count: 1958 and 1618

## COc1ccc(-c2cc3c(C)nc(N)nc3n([C@H]3CC[C@H](OCCO)CC3)c2=O)cn1 [PF-04691502]
[1]
  Population Apoptotic (%): 74% and 67%
  Population Fragmented Nuclei (%): 3% and 2%
  Population Healthy Nuclei (%): 86% and 87%
  Population Hoechst High Intensity Objects (%): 12% and 13%
  Population Membrane Permeable-Phenotype (%): 0% and 2%
  Population Mitochondria Different-Phenotype (%): 36% and 56%
  Population Mitotic Cells (%): 25% and 32%
  Population Normal (%): 87% and 86%
  Population Pyknosed Nuclei (%): 10%
  Population Tubulin-Different-Phenotype (%): 60% and 67%
  Total Cell Count: 425 and 310
[2]
  Population Apoptotic (%): 73% and 71%
  Population Fragmented Nuclei (%): 7% and 3%
  Population Healthy Nuclei (%): 69% and 75%
  Population Hoechst High Intensity Objects (%): 24% and 19%
  Population Membrane Permeable-Phenotype (%): 1% and 5%
  Population Mitochondria Different-Phenotype (%): 80% and 72%
  Population Mitotic Cells (%): 26% and 28%
  Population Normal (%): 75% and 80%
  Population Pyknosed Nuclei (%): 23% and 21%
  Population Tubulin-Different-Phenotype (%): 77% and 78%
  Total Cell Count: 170 and 187
[3]
  Population Apoptotic (%): 71% and 78%
  Population Fragmented Nuclei (%): 7%
  Population Healthy Nuclei (%): 76% and 81%
  Population Hoechst High Intensity Objects (%): 24% and 20%
  Population Membrane Permeable-Phenotype (%): 1%
  Population Mitochondria Different-Phenotype (%): 40% and 55%
  Population Mitotic Cells (%): 28% and 21%
  Population Normal (%): 75% and 79%
  Population Pyknosed Nuclei (%): 16% and 10%
  Population Tubulin-Different-Phenotype (%): 64% and 68%
  Total Cell Count: 314 and 266
[4]
  Population Apoptotic (%): 66% and 60%
  Population Fragmented Nuclei (%): 9% and 7%
  Population Healthy Nuclei (%): 70% and 77%
  Population Hoechst High Intensity Objects (%): 26% and 30%
  Population Membrane Permeable-Phenotype (%): 2% and 0%
  Population Mitochondria Different-Phenotype (%): 72% and 61%
  Population Mitotic Cells (%): 33% and 40%
  Population Normal (%): 73% and 69%
  Population Pyknosed Nuclei (%): 20% and 14%
  Population Tubulin-Different-Phenotype (%): 79% and 69%
  Total Cell Count: 163 and 192
[5]
  Population Apoptotic (%): 70% and 77%
  Population Fragmented Nuclei (%): 9% and 10%
  Population Healthy Nuclei (%): 69% and 65%
  Population Hoechst High Intensity Objects (%): 28% and 27%
  Population Membrane Permeable-Phenotype (%): 0% and 1%
  Population Mitochondria Different-Phenotype (%): 42% and 44%
  Population Mitotic Cells (%): 29% and 22%
  Population Normal (%): 71% and 72%
  Population Pyknosed Nuclei (%): 20% and 24%
  Population Tubulin-Different-Phenotype (%): 69% and 75%
  Total Cell Count: 275 and 280
[6]
  Population Apoptotic (%): 70% and 64%
  Population Fragmented Nuclei (%): 14% and 18%
  Population Healthy Nuclei (%): 74%
  Population Hoechst High Intensity Objects (%): 31% and 28%
  Population Membrane Permeable-Phenotype (%): 0% and 1%
  Population Mitochondria Different-Phenotype (%): 40% and 27%
  Population Mitotic Cells (%): 30% and 35%
  Population Normal (%): 68% and 71%
  Population Pyknosed Nuclei (%): 10% and 6%
  Population Tubulin-Different-Phenotype (%): 61% and 50%
  Total Cell Count: 273 and 293

## CN[C@@H]1C[C@H]2O[C@@](C)([C@@H]1OC)n1c3ccccc3c3c4c(c5c6ccccc6n2c5c31)C(=O)NC4 [STAUROSPORINE]
[2]
  Population Apoptotic (%): 56% and 55% and 68% and 63%
  Population Fragmented Nuclei (%): 20% and 14% and 21%
  Population Healthy Nuclei (%): 37% and 34% and 23% and 29%
  Population Hoechst High Intensity Objects (%): 7% and 8% and 5%
  Population Membrane Permeable-Phenotype (%): 11% and 12% and 7%
  Population Mitochondria Different-Phenotype (%): 46% and 52% and 60% and 51%
  Population Mitotic Cells (%): 43% and 44% and 31% and 36%
  Population Normal (%): 92% and 91% and 94%
  Population Pyknosed Nuclei (%): 41% and 51% and 55% and 50%
  Population Tubulin-Different-Phenotype (%): 72% and 77% and 76%
[4]
  Population Apoptotic (%): 85% and 83% and 86%
  Population Fragmented Nuclei (%): 16% and 13%
  Population Healthy Nuclei (%): 17% and 22% and 23% and 18%
  Population Hoechst High Intensity Objects (%): 12% and 8% and 10% and 7%
  Population Membrane Permeable-Phenotype (%): 10% and 7% and 6%
  Population Mitochondria Different-Phenotype (%): 45% and 63% and 62%
  Population Mitotic Cells (%): 14% and 16% and 13%
  Population Normal (%): 87% and 91% and 89% and 92%
  Population Pyknosed Nuclei (%): 66% and 64% and 63% and 65%
  Population Tubulin-Different-Phenotype (%): 58% and 59% and 76% and 79%
[6]
  Population Apoptotic (%): 90% and 89% and 87% and 81%
  Population Fragmented Nuclei (%): 13% and 11% and 10%
  Population Healthy Nuclei (%): 23% and 17% and 22% and 20%
  Population Hoechst High Intensity Objects (%): 14% and 9% and 11%
  Population Membrane Permeable-Phenotype (%): 11% and 6% and 5%
  Population Mitochondria Different-Phenotype (%): 47% and 62% and 64% and 65%
  Population Mitotic Cells (%): 9% and 10% and 12% and 18%
  Population Normal (%): 85% and 90% and 88%
  Population Pyknosed Nuclei (%): 63% and 71% and 66%
  Population Tubulin-Different-Phenotype (%): 59% and 72% and 68% and 75%

— ChEMBL document CHEMBL5303300, “EUbOPEN Chemogenomics Library - Multiplex” (2023)
